Reference: ChEMBL document CHEMBL5223075, “Discovery of thienothiazolocarboxamide analogues as novel anti-tubercular agent” (Bioorg Med Chem, 2020)
In brackets after ≈: the same amount, converted by molar mass. Activity calls are given as the source filed them. No cut-off for these calls is given here.

Columns and labels:
[1] = system: Mycobacterium tuberculosis; test: Antitubercular activity against Mycobacterium tuberculosis H37Rv ATCC 27294 expressing the green fluorescence protein assessed as inhibition of bacterial growth by measuring GFP fluorescence incubated for 5 days by fluorescence based plate reader analysis; type: functional, organism-based; details: H37Rv ATCC 27294, 120 h
Method in brief: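 H37Rv-GFP was grown 14 days in 7H9/OADC/Tween/glycerol/hygromycin, washed, and seeded at ~3×10^6 CFU/mL. Compounds were given as 10-point 2-fold series starting at 20 or 1 µM, in 1% DMSO final. Plates ran 5 days at 37°C, 5% CO2, with rifampicin 1 µg/mL as positive control. GFP fluorescence was read and IC50 taken from a 4-parameter sigmoid fit.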

[2] = system: Mycobacterium tuberculosis; test: Antitubercular activity against Mycobacterium tuberculosis H37Rv ATCC 27294 expressing the green fluorescence protein infected in mouse RAW264.7 cells assessed as inhibition of bacterial growth pre-infected with cell followed by compound addition and measured after 5 days by Hoechst 33342 staining based analysis; type: functional, organism-based; details: H37Rv ATCC 27294, RAW264.7, 120 h
Method in brief: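 RAW 264.7 cells, passages 2-9, were infected with washed H37Rv-GFP at MOI 20 for 2 h at 37°C with shaking. Cells were washed and plated at 20,000/well over 2-fold compound dilutions for 5 days. Nuclei were stained with 5 µM Hoechst (final) and 3 fields/well imaged. Four parameters (cell count, bacterial area, area per infected cell, infected-cell ratio) were each fitted by 4-parameter sigmoid, and the IC50s averaged.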

[3] = Stability in human plasma measured after 2 hrs; type: ADME, cell-free; details: read-out: Stability
Jurkat = test: Cytotoxicity against human Jurkat cells assessed as inhibition of cell growth; type: functional, cell-based
[4] = Metabolic stability in human liver microsome assessed as phase I mediated metabolite formation by measuring half-life; type: ADME; details: microsomes
[5] = Protein binding in human plasma; type: ADME, cell-free; details: read-out: PPB (converted)
A549 = test: Cytotoxicity against human A549 cells assessed as inhibition of cell growth; type: functional, cell-based
[6] = Half-life in BALB/c mouse at 10 mg/kg, po by LC-MS analysis; type: ADME, organism-based; details: in vivo
Method in brief: (§1)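 Female BALB/c mice, 6-8 weeks old. Dosed i.v. at 2 or 3 mg/kg, or orally at 10 mg/kg. Vehicles varied by compound: DMSO/Captisol, DMSO/PEG400/SBE-b-CD, or DMSO/Cremophor EL/Captisol. Blood was held at 4°C within 1 h, then centrifuged at 3200 × g for 10 min at 4°C. Plasma was kept at 4°C, and compound levels were measured by LC-MS.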

[7] = Metabolic stability in human liver microsome assessed as phase II mediated metabolite formation by measuring half-life; type: ADME; details: microsomes
[8] = Tmax in BALB/c mouse at 10 mg/kg, po by LC-MS analysis; type: ADME, organism-based; details: in vivo; method in brief: as §1
[9] = Cmax in BALB/c mouse at 10 mg/kg, po by LC-MS analysis; type: ADME, organism-based; parameters: dose 10 mg/kg, route po; details: in vivo; method in brief: as §1
HepG2 = test: Cytotoxicity against human HepG2 cells assessed as inhibition of cell growth; type: functional, cell-based
[10] = Solubility of the compound at pH 2.1; type: physicochemical; details: buffer
[11] = Cytotoxicity against HEK293 cells assessed as inhibition of cell growth; type: toxicity, cell-based; details: human
[12] = Half-life in BALB/c mouse at 2 mg/kg, iv by LC-MS analysis; type: ADME, organism-based; details: in vivo; method in brief: as §1
[13] = Drug concentration in BALB/c mouse plasma at 10 mg/kg, po by LC-MS analysis; type: ADME, organism-based; details: in vivo; method in brief: as §1
[14] = Metabolic stability in mouse liver microsome assessed as phase II mediated metabolite formation by measuring half-life; type: ADME; details: microsomes
[15] = Stability in mouse plasma measured after 2 hrs; type: ADME, cell-free; details: read-out: Stability
[16] = system: Mycobacterium tuberculosis; test: Antibacterial activity against Mycobacterium tuberculosis H37Rv ATCC 27294 infected in BALB/c mouse assessed as reduction in bacterial load in lungs at 25 to 100 mg/kg, po administered five times a week for 28 days; type: functional, organism-based; details: dose 25-100 mg/kg, time 28.0 day
Method in brief: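 Female BALB/c mice, 6-8 weeks old, were infected intranasally with ~300-600 CFU H37Rv, 5 mice per group. Oral gavage began at day 21, 5 days/week for 4 weeks. Lungs were taken a day after the last dose, homogenized in PBS, serially diluted and plated in duplicate on 7H11-OADC agar for 2-5 weeks at 37°C. Detection limit ~2.3 logs. Bonferroni test against vehicle-treated mice.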

[17] = Solubility of the compound at pH 7.4; type: physicochemical; details: buffer
[18] = Genotoxicity in Salmonella typhimurium TA98 by Ames mutagenicity test; type: toxicity; details: salmonella enterica subsp. enterica serovar typhimurium
[19] = Genotoxicity in Salmonella typhimurium TA98 in the presence of S9 fraction by Ames mutagenicity test; type: toxicity, subcellular; details: salmonella enterica subsp. enterica serovar typhimurium
[20] = Drug concentration in BALB/c mouse lung at 10 mg/kg, po by LC-MS analysis; type: ADME, organism-based; details: in vivo; method in brief: as §1
[21] = Oral bioavailability in BALB/c mouse at 10 mg/kg by LC-MS analysis; type: ADME, organism-based; details: in vivo; method in brief: as §1
[22] = Metabolic stability in mouse liver microsome assessed as phase I mediated metabolite formation by measuring half-life; type: ADME; details: microsomes
[23] = Protein binding in mouse plasma; type: ADME, cell-free; details: read-out: PPB (converted)
[24] = Genotoxicity in Salmonella typhimurium TA100 in the presence of S9 fraction by Ames mutagenicity test; type: toxicity, subcellular; details: salmonella enterica subsp. enterica serovar typhimurium
[25] = Clearance in BALB/c mouse at 2 mg/kg, iv by LC-MS analysis; type: ADME, organism-based; details: in vivo; method in brief: as §1
[26] = Genotoxicity in Salmonella typhimurium TA100 by Ames mutagenicity test; type: toxicity; details: salmonella enterica subsp. enterica serovar typhimurium
[27] = Ratio of drug concentration in lung to plasma in BALB/c mouse at 10 mg/kg, po by LC-MS analysis; type: ADME, organism-based; method in brief: as §1
[28] = AUClast in BALB/c mouse at 10 mg/kg, po by LC-MS analysis; type: ADME, organism-based; parameters: dose 10 mg/kg, route po; details: in vivo; method in brief: as §1
[29] = Volume of distribution at steady state in BALB/c mouse at 2 mg/kg, iv by LC-MS analysis; type: ADME, organism-based; details: in vivo, read-out: Vdss; method in brief: as §1

## COc1ccc(NC(=O)c2cc3sc(N4CCC(F)(F)CC4)nc3s2)cc1
[1]
  IC50: 1100 nM
[2]
  IC50: 330 nM

## CO[C@H]1/C=C/O[C@@]2(C)Oc3c(C)c(O)c4c(O)c(c(/C=N/N5CCN(C)CC5)c(O)c4c3C2=O)NC(=O)/C(C)=C\C=C\[C@H](C)[C@H](O)[C@@H](C)[C@@H](O)[C@@H](C)[C@H](OC(C)=O)[C@@H]1C [RIFAMPIN]
[1]
  IC50: 10 nM
[2]
  IC50: 60 nM

## COc1ccc(CNC(=O)c2cc3sc(N4CCCCC4)nc3s2)cc1
[1]
  IC50: > 20000 nM
[2]
  IC50: > 20000 nM

## Cc1nc2cc(NC(=O)c3cc4sc(N5CCC(C(=O)N(C)C)CC5)nc4s3)ccc2o1
[3]
  remaining at 2 h: 86.1%
Jurkat
  IC50: > 50000 nM
[4]
  t1/2: > 60 min
[1]
  IC50: 500 nM
[5]
  fraction unbound: 0.049
[2]
  IC50: 510 nM
A549
  IC50: > 50000 nM
[6]
  half-life: 59.4 min
[7]
  t1/2: 99.7 min
[8]
  Tmax: 60 min
[9]
  Cmax: 7010 ng/mL
HepG2
  IC50: > 50000 nM
[10]
  solubility: 4 µg/mL (≈ 8.52 µM)
[11]
  IC50: > 50000 nM
[12]
  half-life: 55.2 min
[13]
  Cp: 4400 ng/mL
[14]
  t1/2: 124 min
[15]
  remaining at 2 h: 95.7%
[16]
  Activity: inactive
[17]
  solubility: 1.2 µg/mL (≈ 2.56 µM)
[18]
  Activity: Non-Toxic
[19]
  Activity: Non-Toxic
[20]
  Ct: 2986 ng/mL
[21]
  bioavailability: 71.2%
[22]
  t1/2: > 60 min
[23]
  fraction unbound: 0.036
[24]
  Activity: Non-Toxic
[25]
  clearance: 11.8 mL/min/kg
[26]
  Activity: Non-Toxic
[27]
  Kp: 0.7
[28]
  AUC(0-t): 10000 ng·h/mL
[29]
  Vd: 0.701 L/kg

## COc1ccc(N(C)C(=O)c2cc3sc(N4CCCCC4)nc3s2)cc1
[1]
  IC50: > 20000 nM
[2]
  IC50: > 20000 nM

## COc1ccc(NCc2cc3sc(N4CCCCC4)nc3s2)cc1
[1]
  IC50: > 20000 nM
[2]
  IC50: > 20000 nM

## Cc1nc2cc(NC(=O)c3cc4sc(NCCN5CCOCC5)nc4s3)ccc2o1
[4]
  t1/2: > 60 min
[1]
  IC50: 1350 nM
[2]
  IC50: 470 nM
[10]
  solubility: 37.1 µg/mL (≈ 83.6 µM)
[17]
  solubility: 2.1 µg/mL (≈ 4.73 µM)
[22]
  t1/2: > 60 min

## Cc1ccc(-c2ccc(NC(=O)c3cc4sc(NCCN5CCOCC5)nc4s3)cc2)nc1
[4]
  t1/2: 20.9 min
[1]
  IC50: 1350 nM
[2]
  IC50: 310 nM
[10]
  solubility: 52.3 µg/mL (≈ 109 µM)
[17]
  solubility: 1.3 µg/mL (≈ 2.71 µM)
[22]
  t1/2: 27.1 min

## COc1cc(NC(=O)c2cc3sc(N4CCCCC4)nc3s2)cc(OC)c1
[4]
  t1/2: 24.5 min
[1]
  IC50: > 20000 nM
[2]
  IC50: > 20000 nM
[22]
  t1/2: 33.6 min

## COc1ccc(NC(=O)c2cc3sc(N4CCNCC4)nc3s2)cc1
[1]
  IC50: 13700 nM
[2]
  IC50: 2100 nM

## COc1ccc(-c2ccc(NC(=O)c3cc4sc(NCCN5CCOCC5)nc4s3)cc2)nc1
[4]
  t1/2: < 30 min
[1]
  IC50: 1350 nM
[2]
  IC50: 190 nM
[10]
  solubility: > 50 µg/mL
[17]
  solubility: 0.2 µg/mL (≈ 0.404 µM)
[22]
  t1/2: < 30 min

## O=C(Nc1ccc(-c2ccc(C(F)(F)F)cn2)cc1)c1cc2sc(NCCN3CCOCC3)nc2s1
[1]
  IC50: 4500 nM
[2]
  IC50: 210 nM
[10]
  solubility: 44.3 µg/mL (≈ 83 µM)
[17]
  solubility: 9.8 µg/mL (≈ 18.4 µM)

## COc1ccc(NC(=O)c2cc3sc(N4CCOCC4)nc3s2)cc1
[4]
  t1/2: 57.6 min
[1]
  IC50: 1100 nM
[2]
  IC50: 210 nM
[22]
  t1/2: > 60 min

## Cc1nc2cc(NC(=O)c3cc4sc(N(C)CCO)nc4s3)ccc2o1
[4]
  t1/2: > 60 min
[1]
  IC50: 880 nM
[2]
  IC50: 1300 nM
[10]
  solubility: 20.6 µg/mL (≈ 53 µM)
[17]
  solubility: 4.5 µg/mL (≈ 11.6 µM)
[22]
  t1/2: 37.7 min

## COc1ccc(NC(=O)c2cc3sc(N(C)C)nc3s2)cc1
[1]
  IC50: 1600 nM
[2]
  IC50: 270 nM
